Measurements from ChEMBL document CHEMBL4130463, “Potential Anti-inflammatory Effects of the Fruits of Paulownia tomentosa” (J Nat Prod, 2017).
pIC50, pKi: −log10 of the molar value. Activity calls are given as the source filed them. The calls are words filed in the database; no cut-off is given here.

Legend:
Neutrophil elastase [1] = molecular target: T1, Neutrophil elastase (Homo sapiens, UniProt P08246); assay: Inhibition of human neutrophil elastase using MeOSuc-AAPV-pNA as substrate measured after 30 mins by spectrometric method
T1 sequence (P08246 whole entry): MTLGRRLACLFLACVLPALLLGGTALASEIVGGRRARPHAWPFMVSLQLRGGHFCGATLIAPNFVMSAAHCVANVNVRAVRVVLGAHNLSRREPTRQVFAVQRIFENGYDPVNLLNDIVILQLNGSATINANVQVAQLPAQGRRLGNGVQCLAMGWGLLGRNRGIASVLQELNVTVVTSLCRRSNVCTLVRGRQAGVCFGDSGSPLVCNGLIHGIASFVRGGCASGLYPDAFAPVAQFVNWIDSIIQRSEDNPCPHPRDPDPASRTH

Neutrophil elastase [2] = molecular target: T1, Neutrophil elastase; assay: Noncompetitive inhibition of human neutrophil elastase using varying levels of MeOSuc-AAPV-pNA as substrate measured after 30 mins by double-reciprocal Lineweaver-Burk plot analysis
A549 [3] = assay: Cytotoxicity against human A549 cells assessed as effect on cell viability at 2.5 uM after 24 hrs by CCK8 assay; type: cell-based; details: a549, 24 h
Summary of the method: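 A549 cells in RPMI 1640 with 10% FBS were seeded at about 1 × 10^4 cells/well and grown 16 h, then switched to FBS-free medium for 16 h. Compound added with or without TNF-α for 24 h. Viability measured in triplicate by CCK-8 absorbance and expressed as % of the negative control.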

A549 [4] = assay: Antiinflammatory activity in human A549 cells assessed as reduction in TNFalpha-induced IL8 production at 2.5 uM after 24 hrs by ELISA; type: functional, cell-based
Summary of the method: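 A549 cells (ATCC) grown in RPMI 1640 with 10% FBS and penicillin/streptomycin at 37 °C, 5% CO2. Seeded and grown 16 h, then held 16 h in FBS-free medium. Treated with compound with or without TNF-α for 24 h. IL-8 measured by ELISA at 450 nm and expressed as % of the TNF-α-alone control. Means ± SD of three independent experiments.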

Compound | pIC50 (Neutrophil elastase [1]) | pKi (Neutrophil elastase [2]) | Activity (A549 [3]) | Activity (A549 [4])
O=c1cc(-c2ccc(O)c(O)c2)oc2cc(O)cc(O)c12 [LUTEOLIN] | 4.90 | 5.00 |  | 
C=C(C)C(O)CC/C(C)=C/Cc1c(O)cc2c(c1O)C(=O)C[C@@H](c1cc(O)c(OC)c(O)c1)O2 (some centres not stated) |  |  | Non-Toxic | Active
COc1cc([C@@H]2CC(=O)c3c(cc4c(c3O)CCC(C)(CCCC(C)(C)O)O4)O2)cc(O)c1O (some centres not stated) |  |  | Non-Toxic | Active
COc1ccc([C@@H]2CC(=O)c3c(cc(O)c(C/C=C(\C)CCCC(C)(C)O)c3O)O2)cc1O |  |  | Non-Toxic | Active
CC(C)(O)CCCC1(C)CCc2c(cc3c(c2O)C(=O)[C@H](O)[C@@H](c2ccc(O)c(O)c2)O3)O1 (some centres not stated) |  |  | Non-Toxic | Active
COc1cc([C@@H]2CC(=O)c3c(cc(O)c(C/C=C(\C)CCCC(C)(C)O)c3O)O2)cc(OC)c1O |  |  | Non-Toxic | Active

Further lines, with some results ahead:

pIC50 (Neutrophil elastase [1]) | pKi (Neutrophil elastase [2]) | Compound | Activity (A549 [3]) | Activity (A549 [4])
< 4.00 |  | COc1cc([C@@H]2CC(=O)c3c(cc4c(c3O)CCC(C)(CCCC(C)(C)O)O4)O2)cc(OC)c1O (some centres not stated) |  | 
4.64 | 4.80 | CC(C)=CCC/C(C)=C/Cc1c(O)cc2c(c1O)C(=O)C[C@@H](c1ccc(O)c(O)c1)O2 [NYMPHAEOL A] |  | 
4.34 | 4.30 | O=c1cc(-c2ccc(O)cc2)oc2cc(O)cc(O)c12 [APIGENIN] |  | 
< 4.00 |  | CC(C)(O)CCCC1(C)CCc2c(cc3c(c2O)C(=O)C[C@@H](c2ccc(O)cc2)O3)O1 (some centres not stated) | Non-Toxic | Active
< 4.00 |  | COc1ccc([C@@H]2CC(=O)c3c(cc4c(c3O)CCC(C)(CCCC(C)(C)O)O4)O2)cc1O (some centres not stated) |  | 
4.15 |  | COc1cc([C@@H]2CC(=O)c3c(cc(O)c(C/C=C(\C)CCC=C(C)C)c3O)O2)cc(OC)c1O |  | 
